# Test results as given in ChEMBL document CHEMBL1914346, “Discovery and synthesis of novel substituted benzocoumarins as orally active lipid modulating agents” (Bioorg Med Chem Lett, 2011).
# Columns and labels:
# Syrian golden hamster [1] = assay: Antidyslipidemic activity in high fat diet-fed dyslipidemic syrian golden hamster model assessed as decrease in serum triglyceride level at 2.5 mg/kg relative to vehicle treated control; format: functional, Mesocricetus auratus; set-up: scale not given: the % may be the effect or the level left
# How it was run: (§1)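 Dose-response run on a separate set of high-fat/fructose-fed male Golden Syrian hamsters given oral doses of 2.5, 5, 10 and 25 mg/kg. Plasma TC, TG, HDL-C and LDL-C were measured by standard enzymatic methods on a clinical autoanalyzer. HDL/TC ratio was calculated. Results are % change relative to HFD-fed vehicle (gum acacia) controls.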
# Syrian golden hamster [2] = assay: Antidyslipidemic activity in high fat diet-fed dyslipidemic syrian golden hamster model assessed as decrease in serum triglyceride level at 25 mg/kg relative to vehicle treated control; format: functional, Mesocricetus auratus; set-up: scale not given: the % may be the effect or the level left; how it was run: as §1
# Syrian golden hamster [3] = assay: Antidyslipidemic activity in high fat diet-fed dyslipidemic syrian golden hamster model assessed as decrease in serum triglyceride level at 5 mg/kg relative to vehicle treated control; format: functional, Mesocricetus auratus; set-up: scale not given: the % may be the effect or the level left; how it was run: as §1
# [4] = target: T1, 3-hydroxy-3-methylglutaryl-coenzyme A reductase (Homo sapiens) (UniProt P04035); assay: Inhibition of HMG-CoA reductase using HMG-CoA as substrate at 25 uM
# T1 sequence (whole entry): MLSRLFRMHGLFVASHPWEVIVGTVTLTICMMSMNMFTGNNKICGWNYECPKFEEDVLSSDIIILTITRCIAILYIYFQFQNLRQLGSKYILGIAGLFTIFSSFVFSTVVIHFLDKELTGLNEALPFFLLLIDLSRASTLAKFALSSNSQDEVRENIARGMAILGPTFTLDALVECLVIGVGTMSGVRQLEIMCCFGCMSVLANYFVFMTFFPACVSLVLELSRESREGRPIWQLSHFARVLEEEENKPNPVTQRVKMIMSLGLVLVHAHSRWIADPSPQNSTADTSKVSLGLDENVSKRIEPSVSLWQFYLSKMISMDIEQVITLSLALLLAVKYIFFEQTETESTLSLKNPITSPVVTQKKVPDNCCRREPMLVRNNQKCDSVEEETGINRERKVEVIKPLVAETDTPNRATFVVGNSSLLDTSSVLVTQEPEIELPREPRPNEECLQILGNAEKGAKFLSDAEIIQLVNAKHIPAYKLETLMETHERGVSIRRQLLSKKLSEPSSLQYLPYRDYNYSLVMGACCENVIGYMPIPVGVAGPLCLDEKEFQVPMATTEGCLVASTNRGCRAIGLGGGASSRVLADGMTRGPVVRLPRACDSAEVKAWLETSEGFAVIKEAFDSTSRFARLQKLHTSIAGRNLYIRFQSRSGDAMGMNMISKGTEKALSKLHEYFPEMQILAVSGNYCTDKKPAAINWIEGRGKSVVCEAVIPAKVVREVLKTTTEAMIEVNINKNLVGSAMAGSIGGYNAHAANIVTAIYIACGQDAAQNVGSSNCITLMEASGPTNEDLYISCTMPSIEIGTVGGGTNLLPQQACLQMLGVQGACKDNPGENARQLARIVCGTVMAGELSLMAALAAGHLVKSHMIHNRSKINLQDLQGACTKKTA
# How it was run: (§2)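 HMG-CoA reductase kit assay using supplied HMGR enzyme, HMG-CoA substrate, NADPH and assay buffer. Test concentrations were 5, 10, 25, 50 and 100 µM, with % inhibition recorded at each.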
# Syrian golden hamster [5] = assay: Antidyslipidemic activity in high fat diet-fed dyslipidemic syrian golden hamster model assessed as decrease in serum LDL level at 10 mg/kg relative to vehicle treated control; format: functional, Mesocricetus auratus; set-up: scale not given: the % may be the effect or the level left; how it was run: as §1
# Syrian golden hamster [6] = assay: Antidyslipidemic activity in high fat diet-fed dyslipidemic syrian golden hamster model assessed as increase in serum ratio of HDL/total cholesterol level at 5 mg/kg relative to vehicle treated control; format: functional, Mesocricetus auratus; how it was run: as §1
# Syrian golden hamster [7] = assay: Toxicity in syrian golden hamster; format: organism-based, Mesocricetus auratus; settings: in vivo
# How it was run: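 HFD-fed male Golden Syrian hamsters, eight per group, dosed orally at 10 mg/kg once daily for 7 days in 0.1% gum acacia. Body weight was recorded daily and food intake was monitored, then compared with HFD vehicle controls.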
# [8] = target: T1, 3-hydroxy-3-methylglutaryl-coenzyme A reductase (Homo sapiens); assay: Inhibition of HMG-CoA reductase using HMG-CoA as substrate at 100 uM; how it was run: as §2
# Syrian golden hamster [9] = assay: Antidyslipidemic activity in high fat diet-fed dyslipidemic syrian golden hamster model assessed as decrease in serum LDL level at 25 mg/kg relative to vehicle treated control; format: functional, Mesocricetus auratus; set-up: scale not given: the % may be the effect or the level left; how it was run: as §1
# [10] = target: T1, 3-hydroxy-3-methylglutaryl-coenzyme A reductase (Homo sapiens); assay: Inhibition of HMG-CoA reductase using HMG-CoA as substrate at 50 uM; how it was run: as §2
# Syrian golden hamster [11] = assay: Antidyslipidemic activity in high fat diet-fed dyslipidemic syrian golden hamster model assessed as decrease in serum total cholesterol level at 2.5 mg/kg relative to vehicle treated control; format: functional, Mesocricetus auratus; set-up: scale not given: the % may be the effect or the level left; how it was run: as §1
# Syrian golden hamster [12] = assay: Antidyslipidemic activity in high fat diet-fed dyslipidemic syrian golden hamster model assessed as decrease in serum LDL level at 5 mg/kg relative to vehicle treated control; format: functional, Mesocricetus auratus; set-up: scale not given: the % may be the effect or the level left; how it was run: as §1
# [13] = Antioxidant activity assessed as trolox equivalent by TEAC assay; format: functional
# Syrian golden hamster [14] = assay: Antidyslipidemic activity in high fat diet-fed dyslipidemic syrian golden hamster model assessed as decrease in serum triglyceride level at 10 mg/kg, po administered once daily for 7 days relative to vehicle treated control; format: functional, Mesocricetus auratus; set-up: scale not given: the % may be the effect or the level left
# How it was run: (§3)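 Male Golden Syrian hamsters, 12 weeks old, 110 ± 10 g, eight per group, fed high-fat diet plus fructose daily on days 1–10. Oral dosing once daily on days 4–10 in 0.1% gum acacia; HFD-fed vehicle animals served as controls. After the last dose, retro-orbital blood was taken into EDTA and plasma lipids were measured enzymatically on an autoanalyzer. Results are % change versus HFD controls; t-test/ANOVA, p<0.05.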
# [15] = target: T1, 3-hydroxy-3-methylglutaryl-coenzyme A reductase (Homo sapiens); assay: Inhibition of HMG-CoA reductase using HMG-CoA as substrate at 5 uM; how it was run: as §2
# Syrian golden hamster [16] = assay: Antidyslipidemic activity in high fat diet-fed dyslipidemic syrian golden hamster model assessed as decrease in serum triglyceride level at 10 mg/kg relative to vehicle treated control; format: functional, Mesocricetus auratus; set-up: scale not given: the % may be the effect or the level left; how it was run: as §1
# Syrian golden hamster [17] = assay: Antidyslipidemic activity in high fat diet-fed dyslipidemic syrian golden hamster model assessed as decrease in serum LDL level at 2.5 mg/kg relative to vehicle treated control; format: functional, Mesocricetus auratus; set-up: scale not given: the % may be the effect or the level left; how it was run: as §1
# Syrian golden hamster [18] = assay: Antidyslipidemic activity in high fat diet-fed dyslipidemic syrian golden hamster model assessed as decrease in serum total cholesterol level at 10 mg/kg relative to vehicle treated control; format: functional, Mesocricetus auratus; set-up: scale not given: the % may be the effect or the level left; how it was run: as §1
# Syrian golden hamster [19] = assay: Antidyslipidemic activity in high fat diet-fed dyslipidemic syrian golden hamster model assessed as decrease in serum total cholesterol level at 5 mg/kg relative to vehicle treated control; format: functional, Mesocricetus auratus; set-up: scale not given: the % may be the effect or the level left; how it was run: as §1
# Syrian golden hamster [20] = assay: Antidyslipidemic activity in high fat diet-fed dyslipidemic syrian golden hamster model assessed as decrease in serum total cholesterol level at 10 mg/kg, po administered once daily for 7 days relative to vehicle treated control; format: functional, Mesocricetus auratus; set-up: scale not given: the % may be the effect or the level left; how it was run: as §3
# Syrian golden hamster [21] = assay: Antidyslipidemic activity in high fat diet-fed dyslipidemic syrian golden hamster model assessed as increase in serum ratio of HDL/total cholesterol level at 10 mg/kg relative to vehicle treated control; format: functional, Mesocricetus auratus; how it was run: as §1
# Syrian golden hamster [22] = assay: Antidyslipidemic activity in high fat diet-fed dyslipidemic syrian golden hamster model assessed as increase in serum ratio of serum HDL/total cholesterol level at 10 mg/kg, po administered once daily for 7 days relative to vehicle treated control; format: functional, Mesocricetus auratus; how it was run: as §3
# Syrian golden hamster [23] = assay: Antidyslipidemic activity in high fat diet-fed dyslipidemic syrian golden hamster model assessed as decrease in serum total cholesterol level at 25 mg/kg relative to vehicle treated control; format: functional, Mesocricetus auratus; set-up: scale not given: the % may be the effect or the level left; how it was run: as §1
# Syrian golden hamster [24] = assay: Antidyslipidemic activity in high fat diet-fed dyslipidemic syrian golden hamster model assessed as increase in serum ratio of HDL/total cholesterol level at 2.5 mg/kg relative to vehicle treated control; format: functional, Mesocricetus auratus; how it was run: as §1
# Syrian golden hamster [25] = assay: Antidyslipidemic activity in high fat diet-fed dyslipidemic syrian golden hamster model assessed as increase in serum HDL level at 10 mg/kg, po administered once daily for 7 days relative to vehicle treated control; format: functional, Mesocricetus auratus; how it was run: as §3
# [26] = target: T1, 3-hydroxy-3-methylglutaryl-coenzyme A reductase (Homo sapiens); assay: Inhibition of HMG-CoA reductase using HMG-CoA as substrate at 10 uM; how it was run: as §2
# Syrian golden hamster [27] = assay: Antidyslipidemic activity in high fat diet-fed dyslipidemic syrian golden hamster model assessed as increase in serum ratio of HDL/total cholesterol level at 25 mg/kg relative to vehicle treated control; format: functional, Mesocricetus auratus; how it was run: as §1
# Syrian golden hamster [28] = assay: Antidyslipidemic activity in high fat diet-fed dyslipidemic syrian golden hamster model assessed as decrease in serum LDL level at 10 mg/kg, po administered once daily for 7 days relative to vehicle treated control; format: functional, Mesocricetus auratus; set-up: scale not given: the % may be the effect or the level left; how it was run: as §3
smiles,measurement,setting,value
COc1ccc(CN/C=C2\C=C(C=O)c3c(ccc4c(C)cc(=O)oc34)C2=O)cc1,Activity,Syrian golden hamster [1],35%
same,Activity,Syrian golden hamster [2],61%
same,Activity,Syrian golden hamster [3],38%
same,inhibition,[4],40.3%
same,Activity,Syrian golden hamster [5],14%
same,Activity,Syrian golden hamster [6],26%
same,Activity,Syrian golden hamster [7],Non-toxic
same,inhibition,[8],63.8%
same,Activity,Syrian golden hamster [9],19%
same,inhibition,[10],50.1%
same,Activity,Syrian golden hamster [11],19%
same,Activity,Syrian golden hamster [12],8%
same,Activity,[13],1.36 mM
same,Activity,Syrian golden hamster [14],70%
same,inhibition,[15],26.1%
same,Activity,Syrian golden hamster [16],58%
same,Activity,Syrian golden hamster [17],3%
same,Activity,Syrian golden hamster [18],39%
same,Activity,Syrian golden hamster [19],18%
same,Activity,Syrian golden hamster [20],47%
same,Activity,Syrian golden hamster [21],71%
same,Activity,Syrian golden hamster [22],80%
same,Activity,Syrian golden hamster [23],45%
same,Activity,Syrian golden hamster [24],18%
same,Activity,Syrian golden hamster [25],1%
same,inhibition,[26],34.2%
same,Activity,Syrian golden hamster [27],86%
same,Activity,Syrian golden hamster [28],54%
